According to ChEMBL document CHEMBL1177681, “Hybrid diarylbenzopyrimidine non-nucleoside reverse transcriptase inhibitors as promising new leads for improved anti-HIV-1 chemotherapy” (Bioorg Med Chem, 2010):

Columns and labels:
[1] = test system: Human immunodeficiency virus 1; assay: Antiviral activity against wild type HIV1 3B infected in human MT4 cells assessed as protection against virus-induced cytopathogenicity after 4 days by MTT assay; format: functional, organism-based; details: Human immunodeficiency virus 1, 3B, MT4, 96 h
Procedure, shortened: (§1)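 MT-4 cells at 1 × 10⁵ cells/mL infected at multiplicity of infection 0.02, then immediately plated onto serial dilutions of compound (DMSO stocks of 50 mM or higher). After 4 days at 37 °C, viable cells counted by MTT. […] Virus stocks titrated in MT-4 cells as CCID50.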

[2] = test system: Human immunodeficiency virus 2; assay: Antiviral activity against wild type HIV2 ROD infected in human MT4 cells assessed as protection against virus-induced cytopathogenicity after 4 days by MTT assay; format: functional, organism-based; details: Human immunodeficiency virus 2, ISOLATE ROD, MT4, 96 h; procedure, shortened: as §1
[3] = Cytotoxicity against human MT4 cells after 4 days by MTT assay; format: cell-based
Procedure, shortened: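 Uninfected MT-4 cells were run in parallel with the antiviral plates and exposed to serial compound dilutions (DMSO stocks of 50 mM or higher) for 4 days at 37 °C. Viability was read by MTT.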

[4] = Selectivity index, CC50 for human MT4 cells to EC50 for wild type HIV1 3B; format: toxicity, cell-based; details: read-out: Ratio CC50/EC50
Procedure, shortened: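 Selectivity index is calculated as CC50 in uninfected MT-4 cells divided by EC50 against HIV-1 IIIB. Both come from parallel 4-day MTT readings at 37 °C, with infection at multiplicity of infection 0.02.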

[5] = test system: Human immunodeficiency virus 1; assay: Antiviral activity against HIV1 with reverse transcriptase K103N, Y181C mutant infected in human MT4 cells assessed as protection against virus-induced cytopathogenicity after 4 days by MTT assay; format: functional, organism-based; details: Human immunodeficiency virus 1, MT4, 96 h
Procedure, shortened: (§2)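 MT-4 cells at 1 × 10⁵ cells/mL were infected with the mutant HIV-1 at a multiplicity of infection of 0.02. Virus stocks were titred in MT-4 cells as CCID₅₀. Cells were plated at once onto serial compound dilutions, with DMSO stocks at 50 mM or higher. After 4 days at 37 °C, viable cells were counted by MTT. EC₅₀ is the concentration giving 50% protection from viral cytopathicity.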

[6] = test system: Human immunodeficiency virus 1; assay: Antiviral activity against wild type HIV1 LAI infected in human MT4 cells assessed as protection against virus-induced cytopathogenicity after 4 days by MTT assay; format: functional, organism-based; details: Human immunodeficiency virus 1, LAI, MT4, 96 h
[7] = test system: Human immunodeficiency virus 1; assay: Antiviral activity against HIV1 with reverse transcriptase E138K mutant infected in human MT4 cells assessed as protection against virus-induced cytopathogenicity after 4 days by MTT assay; format: functional, organism-based; details: Human immunodeficiency virus 1, MT4, 96 h; procedure, shortened: as §2
[8] = test system: Human immunodeficiency virus 1; assay: Antiviral activity against HIV1 with reverse transcriptase L100I mutant infected in human MT4 cells assessed as protection against virus-induced cytopathogenicity after 4 days by MTT assay; format: functional, organism-based; details: Human immunodeficiency virus 1, MT4, 96 h; procedure, shortened: as §2
[9] = test system: Human immunodeficiency virus 1; assay: Antiviral activity against HIV1 with reverse transcriptase K103N mutant infected in human MT4 cells assessed as protection against virus-induced cytopathogenicity after 4 days by MTT assay; format: functional, organism-based; details: Human immunodeficiency virus 1, MT4, 96 h
[10] = test system: Human immunodeficiency virus 1; assay: Antiviral activity against HIV1 with reverse transcriptase Y181C mutant infected in human MT4 cells assessed as protection against virus-induced cytopathogenicity after 4 days by MTT assay; format: functional, organism-based; details: Human immunodeficiency virus 1, MT4, 96 h; procedure, shortened: as §2
[11] = test system: Human immunodeficiency virus 1; assay: Antiviral activity against HIV1 with reverse transcriptase Y188L mutant infected in human MT4 cells assessed as protection against virus-induced cytopathogenicity after 4 days by MTT assay; format: functional, organism-based; details: Human immunodeficiency virus 1, MT4, 96 h; procedure, shortened: as §2
[12] = test system: Human immunodeficiency virus 1; assay: Antiviral activity against HIV1 with reverse transcriptase F227L, V106A mutant infected in human MT4 cells assessed as protection against virus-induced cytopathogenicity after 4 days by MTT assay; format: functional, organism-based; details: Human immunodeficiency virus 1, MT4, 96 h; procedure, shortened: as §2
[13] = test system: Human immunodeficiency virus 1; assay: Ratio of compound EC50 to nevirapine EC50 for wild type HIV1 3B; format: functional
[14] = test system: Human immunodeficiency virus 1; assay: Ratio of compound EC50 to delavirdine EC50 for wild type HIV1 3B; format: functional
[15] = test system: Human immunodeficiency virus 1; assay: Ratio of compound EC50 to efavirenz EC50 for HIV1 with reverse transcriptase Y188L mutant; format: functional

Row | Structure (SMILES) | EC50 [1] [nM] | EC50 [2] [nM] | CC50 at 96 h [3] [nM] | selectivity ratio [4] | EC50 [5] [nM] | EC50 [6] [nM] | EC50 [7] [nM] | EC50 [8] [nM] | EC50 [9] [nM] | EC50 [10] [nM] | EC50 [11] [nM] | EC50 [12] [nM] | Ratio [13] | Ratio [14] | Ratio [15]
1 | N#Cc1ccc(Nc2nc(Oc3ccccc3)c3ccccc3n2)cc1 | 1330 | > 369000 | 370000 | > 279 |  |  |  |  |  |  |  |  |  |  | 
2 | Cc1ccccc1Oc1nc(Nc2ccc(C#N)cc2)nc2ccccc12 | 57 | > 355000 | 355000 | > 6210 |  |  |  |  |  |  |  |  |  |  | 
3 | Cc1cccc(Oc2nc(Nc3ccc(C#N)cc3)nc3ccccc23)c1 | 823 | > 355000 | 355000 | > 436 |  |  |  |  |  |  |  |  |  |  | 
4 | COc1ccccc1Oc1nc(Nc2ccc(C#N)cc2)nc2ccccc12 | 120 | > 26000 | 150000 | 1260 |  |  |  |  |  |  |  |  |  |  | 
5 | Cc1ccc(Oc2nc(Nc3ccc(C#N)cc3)nc3ccccc23)cc1 | 105 | > 86000 | 87000 | 831 |  |  |  |  |  |  |  |  |  |  | 
6 | N#Cc1ccc(Nc2nc(Oc3ccccc3Cl)c3ccccc3n2)cc1 | 37 | > 37000 | 38000 | 982 |  |  |  |  |  |  |  |  |  |  | 
7 | N#Cc1ccc(Nc2nc(Oc3ccc(F)cc3)c3ccccc3n2)cc1 | 590 | > 351000 | > 351000 | > 607 |  |  |  |  |  |  |  |  |  |  | 
8 | N#Cc1ccc(Nc2nc(Oc3ccc(Cl)cc3)c3ccccc3n2)cc1 | 190 | > 197000 | 198000 | 1040 |  |  |  |  |  |  |  |  |  |  | 
9 | N#Cc1ccc(Nc2nc(Oc3ccc(Br)cc3)c3ccccc3n2)cc1 | 264 | > 214000 | 215000 | 810 |  |  |  |  |  |  |  |  |  |  | 
10 | COc1ccc(Oc2nc(Nc3ccc(C#N)cc3)nc3ccccc23)cc1 | 190 | > 339000 | 340000 | > 1790 | > 339000 |  |  |  |  |  |  |  |  |  | 
11 | N#Cc1ccc(Nc2nc(Oc3ccc(Cl)cc3Cl)c3ccccc3n2)cc1 | 23 | > 31000 | 32000 | 1410 | > 31000 |  |  |  |  |  |  |  |  |  | 
12 | N#Cc1ccc(Nc2nc(Oc3c(Cl)cc(Cl)cc3Cl)c3ccccc3n2)cc1 | 21 | > 55000 | 56000 | 2630 | 1500 |  |  |  |  |  |  |  |  |  | 
13 | Cc1cccc(C)c1Oc1nc(Nc2ccc(C#N)cc2)nc2ccccc12 | 23 | ≥ 10000 | 35000 | 1510 | 530 |  |  |  |  |  |  |  |  |  | 
14 | Cc1cc(C)c(Oc2nc(Nc3ccc(C#N)cc3)nc3ccccc23)c(C)c1 | 11 | > 34000 | > 34000 | > 3220 | 2000 |  |  |  |  |  |  |  |  |  | 
15 | Cc1cc(Br)cc(Br)c1Oc1nc(Nc2ccc(C#N)cc2)nc2ccccc12 | 19 | ≥ 14000 | 150000 | 7930 | 350 |  |  |  |  |  |  |  |  |  | 
16 | Cc1cc(Br)c(Oc2nc(Nc3ccc(C#N)cc3)nc3ccccc23)c(Br)c1 | 20 | ≥ 4600 | 25000 | 1280 | 590 |  |  |  |  |  |  |  |  |  | 
17 | N#Cc1ccc(Nc2nc(Oc3c(Br)cc(Br)cc3Br)c3ccccc3n2)cc1 | 28 | ≥ 8600 | 58000 | 2120 | 930 |  |  |  |  |  |  |  |  |  | 
18 | CCOc1cc(C#N)cc(Cl)c1Oc1nc(Nc2ccc(C#N)cc2)nc2ccccc12 | 7.5 | > 21000 | 22000 | 2970 | 290 |  |  |  |  |  |  |  |  |  | 
19 | COc1cc(C#N)ccc1Oc1nc(Nc2ccc(C#N)cc2)nc2ccccc12 | 33 | > 140000 | ≥ 140000 | 64200 | > 140000 |  |  |  |  |  |  |  |  |  | 
20 | COc1cc(C#N)cc(OC)c1Oc1nc(Nc2ccc(C#N)cc2)nc2ccccc12 | 8.7 | > 194000 | 194000 | 22000 | 920 |  |  |  |  |  |  |  |  |  | 
21 | CCOc1cc(C#N)cc(OCC)c1Oc1nc(Nc2ccc(C#N)cc2)nc2ccccc12 | 16 | > 108000 | 108000 | 6770 | > 108000 |  |  |  |  |  |  |  |  |  | 
22 | CCCOc1cc(C#N)cc(OC)c1Oc1nc(Nc2ccc(C#N)cc2)nc2ccccc12 | 13 | > 5200 | 5200 | 408 | > 5200 |  |  |  |  |  |  |  |  |  | 
23 | CCCOc1cc(C#N)cc(OCC)c1Oc1nc(Nc2ccc(C#N)cc2)nc2ccccc12 | 58 | > 122000 | 123000 | 2080 | > 122000 |  |  |  |  |  |  |  |  |  | 
24 | Cc1cc(C#N)cc(C)c1Oc1nc(Nc2ccc(C#N)cc2)nc2ccccc12 | 1.8 | 32000 | 203000 | 112000 | 60 | 2.3 | 11 | 18 | ≤ 3.6 | 31 | 36 | 107 | 731 | 266 | 6
25 | Cc1cc(C#N)cc(C)c1Oc1nc(Nc2ccc(C#N)cc2)nc2ccc(Cl)cc12 | 8.5 | > 117000 | 117000 | 13800 | 700 |  |  |  |  |  |  |  |  |  | 
26 | COc1cc(C#N)cc(Cl)c1Oc1nc(Nc2ccc(C#N)cc2)nc2ccccc12 | 4.7 | > 219000 | 220000 | 46900 | 160 | 5.4 | 12 | 110 | ≤ 5.4 | 49 | 280 | 467 |  |  | 
27 | CC(C)Nc1cccnc1N1CCN(C(=O)c2cc3cc(NS(C)(=O)=O)ccc3[nH]2)CC1 [DELAVIRDINE] | 479 |  | > 43000 | > 92 | > 43000 | 610 | 566 | 7950 | 6510 | 6250 | 6430 | 9850 |  |  | 
28 | O=C1Nc2ccc(Cl)cc2[C@@](C#CC2CC2)(C(F)(F)F)O1 [EFAVIRENZ] |  |  | ≥ 6300 |  | 110 |  | 5.4 | 32 | 66 | 5.7 | 222 | 104 |  |  | 
29 | Cc1ccnc2c1NC(=O)c1cccnc1N2C1CC1 [NEVIRAPINE] | 1320 |  | ≥ 15000 |  | ≥ 15000 | 102 | 162 | 2030 |  | > 15000 | > 15000 | > 15000 |  |  | 
